# PMI act hi M6P: increases human PMI activity with near-saturating mannose 6-phosphate | P34949 | coupled PMI enzyme assay, resazurin fluorescence, 20 min; stronger effect = higher value; 1 = untreated enzyme, 0 = substrate-free blank | activation factor at 20 µM | hit rate 0.34% among 190,000 | AID 1216;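 active = activation factor of 2 or more at 20 µM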
# Target sequence (P34949 whole entry, looked up): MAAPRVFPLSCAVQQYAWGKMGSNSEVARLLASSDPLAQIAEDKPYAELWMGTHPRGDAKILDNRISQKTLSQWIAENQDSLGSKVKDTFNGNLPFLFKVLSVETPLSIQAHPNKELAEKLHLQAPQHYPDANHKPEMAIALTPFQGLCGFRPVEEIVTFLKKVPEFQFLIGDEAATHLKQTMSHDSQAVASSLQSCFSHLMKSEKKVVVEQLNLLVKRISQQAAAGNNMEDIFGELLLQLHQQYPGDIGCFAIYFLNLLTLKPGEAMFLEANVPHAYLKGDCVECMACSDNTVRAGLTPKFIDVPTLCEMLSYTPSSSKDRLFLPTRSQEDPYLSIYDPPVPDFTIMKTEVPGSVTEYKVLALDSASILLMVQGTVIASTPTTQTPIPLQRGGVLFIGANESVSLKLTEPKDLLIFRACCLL
#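 assay system = human phosphomannose isomerase with PGI, G6PDH, diaphorase coupling enzymes | quantity = 15 ng/mL PMI | incubation = enzyme reaction with compound 20 min at room temperature | medium = HEPES pH 7.4 buffer with MgCl2 and Tween-20 | compound dosing = one concentration, 20 µM, in 1% DMSO | measured by = Diaphorase-driven resazurin-to-resorufin fluorescence, excitation 544, emission 590 nm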
# L major viab: reduces viability of Leishmania major promastigotes. AID 1063. resazurin fluorescence viability. hit rate 9% among 200,000. inhibition, % at 10 µM; in the data active = inhibition above about 50%;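 note: promastigotes grown with compound for 44 hours at 28 °C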
# PTEN del growth: growth suppressors of cells with PTEN tumor suppressor deletion | viability, % at 10 µM | HCT116 PTEN-null viability, CellTiter-Glo, 60 h; stronger effect = lower value | hit rate 1.2% among 140,000;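 active = viability at or below a set limit, 4 SD under the median of all tested compounds, cut at about 3.7% in these data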;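 note: PTEN knockout HCT116 line with beta catenin targeted HCT116 as companion control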
# bCat KO growth: beta-catenin-lacking colon tumor cell growth suppression. HCT116 beta-catenin knockout viability, CellTiter-Glo, 60 h; stronger effect = lower value. viability, % at 10 µM. hit rate 1.5% among 140,000;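 active = viability at or under a set limit, the compound median less 4 SD, cut at about 6% in these data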;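 note: 0% = Hyamine 1622 control at 20 µM and 100% = untreated cell control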
# PMI activator: activators of human phosphomannose isomerase; P34949; purified human PMI, coupled resazurin fluorescence, 20 min; stronger effect = higher value; 1 = vehicle control, 0 substrate-free wells; activation factor at 20 µM; hit rate 0.005% among 190,000;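 active = activation factor of 2 or more at 20 µM, relative to plate controls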
# Numbers without * were called inactive; · = no result given. Sampled rows, rich in hits. Any-hit rate of the full collection: about 9.6%.
SMILES,PMI act hi M6P,L major viab,PTEN del growth,bCat KO growth,PMI activator
CCC/C=N/NC(=O)C1COc2ccccc2O1 (stereo not drawn),1,-5.6,·,·,1
CCN(c1ccccc1)S(=O)(=O)c1ccc(OC)c(NC(=O)CNCCc2ccccc2)c1,0.9,52.0*,·,·,0.9
O=C(COc1ccccc1)Nc1ccccc1N1CCN(c2ccccc2)CC1,0.9,-4.0,91.0,96.3,0.8
CN1CCC(OC(=O)c2ccc(Br)cc2)CC1,·,84.9*,·,·,·
CCC(C)(C)n1nnnc1C(c1ccncc1)N1CCN(c2cccc(OC)c2)CC1 (stereo not drawn),0.9,53.8*,80.2,89.8,0.9
CCC(=O)N1c2ccc(S(=O)(=O)CCC(=O)N3CCn4c3nc3ccccc34)cc2CC1C (stereo not drawn),0.9,78.7*,81.0,67.3,0.9
COc1ccc(OCC(O)CN2CCN(c3ccccc3)CC2)cc1 (stereo not drawn),1.2,20.8,·,·,1.2
O=C(Nc1cccc(NC(=O)c2ccc(-c3cccc(Br)c3)o2)c1)c1ccco1,0.9,59.8*,38.8,50.5,0.9
Cn1cc(-c2ccccc2C(N)=O)c(=O)c2ccccc21,0.9,-1.2,·,·,1
COCC(C)n1c(C)cc(C(=O)CSc2ncccn2)c1C (stereo not drawn),1,-3.5,·,·,1.1
COc1ccc(CCn2c(-c3ccco3)nc3nc4ccccc4nc32)cc1,1.3,18.4,70.0,70.3,1.1
CC(=O)Nc1ccc(S(=O)(=O)Oc2ccc3c(c2)C(C)=CC(C)(C)N3)cc1,0.7,24.9,48.7,60.1,0.8
COc1ccc(N2CCN(C(c3nnnn3CCc3ccccc3)C(C)C)CC2)cc1 (stereo not drawn),0.8,88.8*,74.9,81.0,0.9
CCOC(=O)C1CCN(C(=S)Nc2ccc(Cl)cc2C)CC1,0.9,-0.3,·,·,1
CSc1ccc(/C=C(\C#N)C(=O)NC2CCCCC2C)cc1 (stereo not drawn),0.9,55.3*,66.5,68.1,1
O=[N+]([O-])c1ccc(-c2cc(-c3ccncc3)nc3ccc4ccccc4c23)cc1,1,6.5,85.4,86.5,1
COc1c(OC(C)=O)ccc(/C=C/c2ccc3cccc(OC)c3n2)c1[N+](=O)[O-],0.8,5.5,63.9,58.1,0.8
C=CCN(c1ccc(C(=O)Nc2ccc(NC(C)=O)cc2)cc1)S(C)(=O)=O,1.1,0.9,·,·,1.1
NC(=S)N=Nc1c(O)n(CCCl)c2ccccc12,0.8,-5.4,·,·,0.9
COc1cc(NC(=O)CN2C(=O)CN(C)C2=O)c(C)cc1[N+](=O)[O-],0.9,1.2,·,·,1.1
CC(=O)c1ccc(NC(=O)Cn2nc(C)c([N+](=O)[O-])c2C)cc1,1.1,17.4,·,·,1.1
Clc1ccccc1OCCN1CCC(Cc2ccccc2)CC1,1.1,89.9*,·,·,1
O=C(N/N=C/c1cc(Br)cc(Br)c1O)c1ccncc1,1.2,96.1*,·,·,1
CC(=O)Nc1ccc(C(=O)OCc2ccc(Cl)cc2)cc1,0.9,33.7,75.3,75.8,0.9
CCCCSc1cnn(-c2ccccc2)c(=O)c1SCCCC,0.9,78.7*,73.8,58.7,0.9
SMILES,PMI act hi M6P,L major viab,PTEN del growth,bCat KO growth,PMI activator
CCCNCC(O)COc1ccccc1C(=O)CCc1ccccc1 (stereo not drawn),1.1,31.0,78.4,75.0,1.1
O=S(=O)(c1ccc(Cl)cc1)c1cnc(-c2cccnc2)nc1-c1ccccc1,1,-0.6,55.1,87.9,1
O=C(Nc1nnc(-c2ccco2)o1)c1ccc(N2C(=O)CCC2=O)cc1,1,-4.8,·,·,1.1
CCO[C@H]1OC(C(=O)NCc2ccccc2)=C[C@@H](C2CC2)[C@@H]1CCCO,1,1.0,·,·,1
Cc1nc2ccccc2nc1OCC(=O)NCC(F)(F)F,0.9,58.3*,95.0,96.1,1
Cc1ccccc1OCCNc1cc(N2CCNCC2)ccc1[N+](=O)[O-],0.9,100.3*,·,·,0.9
O=C(CSc1nncs1)Nc1ccc2c(c1)OCO2,0.9,5.1,·,·,1
O=C(Cn1ncc(Cl)c(Cl)c1=O)N1CCc2ccccc21,1,87.0*,·,·,1.1
CCN(CC)c1ccc(C2C(C(=O)OC(C)C)C(=O)CC(C)(O)C2C(=O)OC(C)C)cc1 (stereo not drawn),1.1,-3.1,65.8,62.8,1.1
CCc1nnc(NC(=O)CCN(c2cc(C)cc(C)c2)S(=O)(=O)c2ccc(Cl)cc2)s1,0.9,79.3*,64.3,74.9,0.9
Cc1ccc(N=Cc2cc(Cc3ccccc3Cl)cc([N+](=O)[O-])c2O)c(O)c1,0.4,72.8*,·,·,0.8
Cn1ccnc1/C(=N\NC(=O)c1ccccc1)c1cccc([N+](=O)[O-])c1,1,8.9,·,·,1
N#CCCn1ncn(-c2ccccc2)c1=S,1,-3.2,101.7,101.3,1
COc1ccc(C2N(c3ccc(Cl)cc3)N=C(C(C)=O)N(C)N2C(C)=O)cc1 (stereo not drawn),1,57.5*,·,·,0.9
CCCn1c(=N)n(CC(=O)c2ccc([N+](=O)[O-])cc2)c2ccccc21,1.1,64.0*,·,·,1.2
CCOC(=O)c1cc(C(=O)NC(C)c2ccccc2)c(C)[nH]c1=O (stereo not drawn),0.9,5.7,·,·,1
Cc1ccnc2c(N3C(=O)C4C5c6ccccc6C(c6ccccc65)C4C3=O)cccc12 (stereo not drawn),0.9,58.2*,70.2,63.5,0.9
CCOC(=O)c1oc2ccc(Br)cc2c1NC(=O)CN1CCN(C)CC1,0.9,2.8,4.8,4.4*,0.9
CCOc1ccc(/C=C(\C#N)C(=O)NCC2CCCO2)cc1OCC (stereo not drawn),1,64.2*,104.2,97.8,0.8
COc1cccc(OCCNC(=O)c2cccc(OC)c2)c1,1,0.7,99.5,95.5,1
COc1ccc(CCC(=O)Nc2cccc(Cl)c2)cc1,1,-7.1,99.6,92.0,1
CC(C)C1CC(CCNCc2ccc(N(C)C)cc2)(c2ccccc2)CCO1 (stereo not drawn),1,97.6*,2.6*,2.3*,1
CC(C)CCNC(=O)Cn1cc2c(n1)CCCCC2,0.9,-1.6,102.4,94.4,0.9
Cc1nc2sc(-c3ccccc3)cc2c(=O)n1/N=C/N(C)C,1,-3.5,·,·,1
